Data: ChEMBL document CHEMBL4346654 (Eur J Med Chem, 2019)
Values after ≈ are worked out from the molar mass of the structure shown.

Tests used:
Staphylococcus aureus [1] = assay: Antibacterial activity against MLS-resistant Staphylococcus aureus PU 32 expressing inducible ermA gene assessed as reduction in microbial growth by CLSI based two-fold broth dilution method; format: functional
Streptococcus pneumoniae [2] = assay: Antibacterial activity against erythromycin-susceptible Streptococcus pneumoniae ATCC49619 assessed as reduction in microbial growth by CLSI based two-fold broth dilution method; format: functional
Streptococcus pneumoniae [3] = assay: Bactericidal activity against erythromycin-susceptible Streptococcus pneumoniae ATCC49619 pretreated followed by subculture in absence of compound measured after 24 hrs; format: functional
Outline: (§1)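 Isolates were identified by 16S rDNA sequencing. MIC was determined by CLSI-recommended two-fold broth dilution. For MBC, samples from 1–8 fold MIC were transferred to culture medium and subcultured for 24 h without antibiotic.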

Haemophilus influenzae [4] = assay: Antibacterial activity against azithromycin-susceptible Haemophilus influenzae ATCC 49247 assessed as reduction in microbial growth by CLSI based two-fold broth dilution method; format: functional
Streptococcus pneumoniae [5] = assay: Antibacterial activity against Streptococcus pneumoniae 07P390 expressing constitutive ermB gene assessed as reduction in microbial growth by CLSI based two-fold broth dilution method; format: functional
Streptococcus pneumoniae [6] = assay: Antibacterial activity against penicillin-susceptible Streptococcus pneumoniae PU 09 expressing mef gene assessed as reduction in microbial growth by CLSI based two-fold broth dilution method; format: functional
Streptococcus pneumoniae [7] = assay: Bactericidal activity against penicillin-susceptible Streptococcus pneumoniae PU 09 expressing mef gene pretreated followed by subculture in absence of compound measured after 24 hrs; format: functional; outline: as §1
Streptococcus pneumoniae [8] = assay: Selectivity ratio of MBC to MIC for penicillin-susceptible Streptococcus pneumoniae PU 09 expressing mef gene; format: functional; outline: as §1
Streptococcus pneumoniae [9] = assay: Bactericidal activity against Streptococcus pneumoniae 07P390 expressing constitutive ermB gene pretreated followed by subculture in absence of compound measured after 24 hrs; format: functional; outline: as §1
Streptococcus pneumoniae [10] = assay: Selectivity ratio of MBC to MIC for Streptococcus pneumoniae 07P390 expressing constitutive ermB gene; format: functional; outline: as §1
Haemophilus influenzae [11] = assay: Bactericidal activity against azithromycin-susceptible Haemophilus influenzae ATCC 49247 pretreated followed by subculture in absence of compound measured after 24 hrs; format: functional; outline: as §1
Haemophilus influenzae [12] = assay: Selectivity ratio of MBC to MIC for azithromycin-susceptible Haemophilus influenzae ATCC 49247; format: functional; outline: as §1
Streptococcus pyogenes [13] = assay: Antibacterial activity against MLS-resistant Streptococcus pyogenes 01-968 expressing inducible ermB gene assessed as reduction in microbial growth by CLSI based two-fold broth dilution method; format: functional
Streptococcus pyogenes [14] = assay: Bactericidal activity against MLS-resistant Streptococcus pyogenes 01-968 expressing inducible ermB gene pretreated followed by subculture in absence of compound measured after 24 hrs; format: functional
Outline: (§2)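 MBC assay. Following MIC determination by CLSI standard two-fold broth dilution, samples at 1–8 fold MIC were transferred to fresh culture medium. They were subcultured for 24 h without antibiotic. Isolates were identified by 16S rDNA sequencing. S. aureus ATCC 29213 was used as a control strain.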

Streptococcus pyogenes [15] = assay: Selectivity ratio of MBC to MIC for MLS-resistant Streptococcus pyogenes 01-968 expressing inducible ermB gene; format: functional
Outline: (§3)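 MBC/MIC ratio. MIC was measured by CLSI standard two-fold broth dilution. MBC was measured by transferring samples at 1–8 fold MIC to culture medium and subculturing for 24 h without antibiotic. Isolates were identified by 16S rDNA sequencing.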

Staphylococcus aureus [16] = assay: Bactericidal activity against MLS/methicillin-resistant Staphylococcus aureus PU 32 expressing inducible ermA gene pretreated followed by subculture in absence of compound measured after 24 hrs; format: functional; outline: as §2
Staphylococcus aureus [17] = assay: Selectivity ratio of MBC to MIC for MLS/methicillin-resistant Staphylococcus aureus PU 32 expressing inducible ermA gene; format: functional; outline: as §3
Staphylococcus aureus [18] = assay: Antibacterial activity against MLS-resistant Staphylococcus aureus PU 20 expressing constitutive ermC gene assessed as reduction in microbial growth by CLSI based two-fold broth dilution method; format: functional
Streptococcus pyogenes [19] = assay: Antibacterial activity against MLS-resistant Streptococcus pyogenes 12-206 expressing constitutive ermA gene assessed as reduction in microbial growth by CLSI based two-fold broth dilution method; format: functional
Streptococcus pyogenes [20] = assay: Bactericidal activity against MLS-resistant Streptococcus pyogenes 12-206 expressing constitutive ermA gene pretreated followed by subculture in absence of compound measured after 24 hrs; format: functional; outline: as §2
Streptococcus pyogenes [21] = assay: Selectivity ratio of MBC to MIC for MLS-resistant Streptococcus pyogenes 12-206 expressing constitutive ermA gene; format: functional; outline: as §3
Streptococcus pyogenes [22] = assay: Antibacterial activity against Streptococcus pyogenes 12-207 expressing mef gene assessed as reduction in microbial growth by CLSI based two-fold broth dilution method; format: functional
Streptococcus pyogenes [23] = assay: Bactericidal activity against Streptococcus pyogenes 12-207 expressing mef gene pretreated followed by subculture in absence of compound measured after 24 hrs; format: functional; outline: as §1
Streptococcus pyogenes [24] = assay: Selectivity ratio of MBC to MIC for Streptococcus pyogenes 12-207 expressing mef gene; format: functional; outline: as §1
Moraxella catarrhalis [25] = assay: Antibacterial activity against erythromycin-susceptible Moraxella catarrhalis 13L332 assessed as reduction in microbial growth by CLSI based two-fold broth dilution method; format: functional
Moraxella catarrhalis [26] = assay: Bactericidal activity against erythromycin-susceptible Moraxella catarrhalis 13L332 pretreated followed by subculture in absence of compound measured after 24 hrs; format: functional; outline: as §1
Moraxella catarrhalis [27] = assay: Selectivity ratio of MBC to MIC for erythromycin-susceptible Moraxella catarrhalis 13L332; format: functional; outline: as §1
[28] = AUCinfinity in Sprague-Dawley rat at 20 mg/kg, po after 0.25 to 24 hrs by LC-MS/MS analysis; format: ADME, organism-based; parameters: dose 20 mg/kg, time infinity, route oral; conditions: Sprague-Dawley, in vivo
Outline: (§4)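 Male SD rats were given a single 20 mg/Kg oral dose. Blood was sampled at 0.25, 0.5, 1, 2, 4, 6, 8 and 24 h and centrifuged at 2500 g for 5 min at 4 °C. Drug levels were quantified by LC-MS/MS. t1/2, Cmax, Tmax, CL, MRT and AUC were calculated from the concentration–time data.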

[29] = AUC (0 to t) in Sprague-Dawley rat at 20 mg/kg, po after 0.25 to 24 hrs by LC-MS/MS analysis; format: ADME, organism-based; parameters: time upper 24 hr, dose 20 mg/kg, time lower 0.25 hr, route oral; conditions: in vivo; outline: as §4
[30] = Systemic plasma clearance in Sprague-Dawley rat at 20 mg/kg, po after 0.25 to 24 hrs by LC-MS/MS analysis; format: ADME, organism-based; outline: as §4
[31] = Half life in Sprague-Dawley rat at 20 mg/kg, po after 0.25 to 24 hrs by LC-MS/MS analysis; format: ADME, organism-based; conditions: in vivo; outline: as §4
[32] = MRT in Sprague-Dawley rat at 20 mg/kg, po after 0.25 to 24 hrs by LC-MS/MS analysis; format: ADME, organism-based; conditions: in vivo; outline: as §4
[33] = Tmax in Sprague-Dawley rat at 20 mg/kg, po after 0.25 to 24 hrs by LC-MS/MS analysis; format: ADME, organism-based; conditions: in vivo; outline: as §4
[34] = Cmax in Sprague-Dawley rat at 20 mg/kg, po after 0.25 to 24 hrs by LC-MS/MS analysis; format: ADME, organism-based; parameters: dose 20 mg/kg, route oral; conditions: in vivo; outline: as §4
Cytochrome P450 3A4 [35] = molecular target: T1, Cytochrome P450 3A4 (Homo sapiens, UniProt P08684); assay: Inhibition of CYP3A4 in human liver microsomes assessed as reduction in metabolite formation using midazolam as substrate incubated for 10 mins in presence of NADPH by HPLC based mass spectrometric method; format: ADME
Outline: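 Human liver microsome CYP3A4 with midazolam substrate in 0.1 M potassium phosphate buffer was prewarmed at 37 °C for 5 min. Compound and 25 mM NADPH solution (stock) were added, then incubated at 37 °C for 10 min. Ketoconazole served as the positive inhibitor. Metabolite was measured by UPLC–triple quadrupole MS as the metabolite/internal standard peak area ratio, and IC50 was derived by curve fitting.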

Rattus norvegicus = assay: Ratio of test compound half life to telithromycin half life in Sprague-Dawley rat at 20 mg/kg, po after 0.25 to 24 hrs by LC-MS/MS analysis; format: ADME, organism-based; conditions: in vivo
[36] = Ratio of test compound MRT to telithromycin MRT in Sprague-Dawley rat at 20 mg/kg, po after 0.25 to 24 hrs by LC-MS/MS analysis; format: ADME, organism-based; conditions: in vivo
Staphylococcus aureus [37] = assay: Bactericidal activity against MLS-resistant Staphylococcus aureus PU 20 expressing constitutive ermC gene pretreated followed by subculture in absence of compound measured after 24 hrs; format: functional; outline: as §2
Cytochrome P450 3A4 [38] = molecular target: T1, Cytochrome P450 3A4; assay: Inhibition of CYP3A4 (unknown origin); format: ADME

T1 sequence (P08684 whole entry): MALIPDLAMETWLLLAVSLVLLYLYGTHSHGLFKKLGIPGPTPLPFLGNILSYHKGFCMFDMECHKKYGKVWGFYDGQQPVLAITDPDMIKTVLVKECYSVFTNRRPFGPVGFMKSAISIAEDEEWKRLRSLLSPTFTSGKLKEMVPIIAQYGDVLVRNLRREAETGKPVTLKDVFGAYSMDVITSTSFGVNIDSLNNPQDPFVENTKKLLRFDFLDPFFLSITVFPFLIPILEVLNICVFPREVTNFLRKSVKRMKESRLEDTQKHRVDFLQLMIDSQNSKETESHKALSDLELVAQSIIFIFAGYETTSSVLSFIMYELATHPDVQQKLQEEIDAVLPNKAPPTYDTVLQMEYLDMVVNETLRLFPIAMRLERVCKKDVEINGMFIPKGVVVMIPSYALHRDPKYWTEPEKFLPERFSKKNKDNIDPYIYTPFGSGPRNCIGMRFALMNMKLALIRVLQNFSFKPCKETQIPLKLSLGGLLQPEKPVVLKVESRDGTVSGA

SMILES: CC[C@H]1OC(=O)[C@@](C)(F)C(=O)[C@H](C)[C@@H](O[C@@H]2O[C@H](C)C[C@H](N(C)C)[C@H]2O)[C@](C)(OC/C=C/c2ccc3c(c2)c(=O)c(C(N)=O)cn3C2CC2)C[C@@H](C)/C(=N\OC)[C@H](C)[C@H]2OC(=O)O[C@@]21C
- MIC (Staphylococcus aureus [1]): 0.25 µg/mL
- MIC (Streptococcus pneumoniae [2]): ≤ 8 ng/mL
- MBC (Streptococcus pneumoniae [3]): ≤ 8 ng/mL
- MIC (Haemophilus influenzae [4]): 16 µg/mL
- MIC (Streptococcus pneumoniae [5]): ≤ 0.008 µg/mL
- MIC (Streptococcus pneumoniae [6]): 0.5 µg/mL
- MBC (Streptococcus pneumoniae [7]): 0.5 µg/mL (≈ 0.548 µM)
- Selectivity ratio (Streptococcus pneumoniae [8]): 1
- MBC (Streptococcus pneumoniae [9]): > 0.062 µg/mL
- Selectivity ratio (Streptococcus pneumoniae [10]): >8
- MBC (Haemophilus influenzae [11]): 32 µg/mL (≈ 35 µM)
- Selectivity ratio (Haemophilus influenzae [12]): 2
- MIC (Streptococcus pyogenes [13]): ≤ 2 ng/mL
- MBC (Streptococcus pyogenes [14]): > 0.016 µg/mL
- Selectivity ratio (Streptococcus pyogenes [15]): >8
- MBC (Staphylococcus aureus [16]): > 2 µg/mL
- Selectivity ratio (Staphylococcus aureus [17]): >8
- MIC (Staphylococcus aureus [18]): > 256 µg/mL
- MIC (Streptococcus pyogenes [19]): 0.016 µg/mL
- MBC (Streptococcus pyogenes [20]): > 0.125 µg/mL
- Selectivity ratio (Streptococcus pyogenes [21]): >8
- MIC (Streptococcus pyogenes [22]): 0.062 µg/mL
- MBC (Streptococcus pyogenes [23]): 0.125 µg/mL (≈ 0.137 µM)
- Selectivity ratio (Streptococcus pyogenes [24]): 2
- MIC (Moraxella catarrhalis [25]): 0.5 µg/mL
- MBC (Moraxella catarrhalis [26]): 4 µg/mL (≈ 4.38 µM)
- Selectivity ratio (Moraxella catarrhalis [27]): 8
- AUC(0-inf) [28]: 4770 ng·h/mL
- AUC(0-t) [29]: 4600 ng·h/mL
- CL/F [30]: 80.8 mL/min/kg
- half-life [31]: 260 min
- MRT [32]: 8.32 h
- Tmax [33]: 6.67 h
- Cmax [34]: 369 ng/mL
- IC50 (Cytochrome P450 3A4 [35]): 14.9 µM
- Ratio (Rattus norvegicus): 2.5 to 3.6
- Ratio [36]: 2.3 to 2.6

SMILES: CC[C@H]1OC(=O)[C@@](C)(F)C(=O)[C@H](C)[C@@H](O[C@@H]2O[C@H](C)C[C@H](N(C)C)[C@H]2O)[C@](C)(OC)C[C@@H](C)/C(=N\OCC#Cc2ccc3c(c2)c(=O)c(C(N)=O)cn3CC)[C@H](C)[C@H]2OC(=O)O[C@@]21C
- MIC (Staphylococcus aureus [1]): 1 µg/mL
- MIC (Streptococcus pneumoniae [2]): ≤ 8 ng/mL
- MBC (Streptococcus pneumoniae [3]): ≤ 8 ng/mL
- MIC (Haemophilus influenzae [4]): 16 µg/mL
- MIC (Streptococcus pneumoniae [5]): 0.125 µg/mL
- MIC (Streptococcus pneumoniae [6]): 0.25 µg/mL
- MBC (Streptococcus pneumoniae [7]): 0.5 µg/mL (≈ 0.556 µM)
- Selectivity ratio (Streptococcus pneumoniae [8]): 2
- MBC (Streptococcus pneumoniae [9]): > 1 µg/mL
- Selectivity ratio (Streptococcus pneumoniae [10]): >8
- MBC (Haemophilus influenzae [11]): 32 µg/mL (≈ 35.6 µM)
- Selectivity ratio (Haemophilus influenzae [12]): 2
- MIC (Streptococcus pyogenes [13]): ≤ 2 ng/mL
- MBC (Streptococcus pyogenes [14]): > 0.016 µg/mL
- Selectivity ratio (Streptococcus pyogenes [15]): >8
- MBC (Staphylococcus aureus [16]): 8 µg/mL (≈ 8.9 µM)
- Selectivity ratio (Staphylococcus aureus [17]): 8
- MIC (Staphylococcus aureus [18]): 128 µg/mL
- MBC (Staphylococcus aureus [37]): > 256 µg/mL
- MIC (Streptococcus pyogenes [19]): 0.125 µg/mL
- MBC (Streptococcus pyogenes [20]): > 1 µg/mL
- Selectivity ratio (Streptococcus pyogenes [21]): >8
- MIC (Streptococcus pyogenes [22]): 0.125 µg/mL
- MBC (Streptococcus pyogenes [23]): 0.5 µg/mL (≈ 0.556 µM)
- Selectivity ratio (Streptococcus pyogenes [24]): 4
- MIC (Moraxella catarrhalis [25]): 4 µg/mL
- MBC (Moraxella catarrhalis [26]): 32 µg/mL (≈ 35.6 µM)
- Selectivity ratio (Moraxella catarrhalis [27]): 8
- AUC(0-inf) [28]: 281 ng·h/mL
- AUC(0-t) [29]: 228 ng·h/mL
- CL/F [30]: 1190 mL/min/kg
- half-life [31]: 192 min
- MRT [32]: 8.53 h
- Tmax [33]: 7 h
- Cmax [34]: 43.5 ng/mL
- IC50 (Cytochrome P450 3A4 [35]): 7.32 µM
- Ratio (Rattus norvegicus): 2.5 to 3.6
- Ratio [36]: 2.3 to 2.6

SMILES: CC[C@H]1OC(=O)[C@H](C)C(=O)[C@H](C)[C@@H](O[C@@H]2O[C@H](C)C[C@H](N(C)C)[C@H]2O)[C@](C)(OCC=Cc2cnc3ccccc3c2)C[C@@H](C)C(=O)[C@H](C)[C@H]2NC(=O)O[C@@]21C [CETHROMYCIN]
- IC50 (Cytochrome P450 3A4 [38]): 2700 nM
